These results are taken from ChEMBL document CHEMBL4033795, “Design, Synthesis, and Structure-Activity Relationship Study of 2-Oxo-3,4-dihydropyrimido[4,5- d]pyrimidines as New Colony Stimulating Factor 1 Receptor (CSF1R) Kinase Inhibitors” (J Med Chem, 2018).

Each structure is given as a SMILES string.

Test [1] deals with Macrophage colony-stimulating factor 1 receptor (Homo sapiens, UniProt P07333). Kind of test: Inhibition of recombinant human His-tagged CSF1R cytoplasmic domain (538 to 910 residues) expressed in baculovirus using tyr4 peptide as substrate after 1 hr by FRET-based Z'-Lyte assay. In short, it runs like this:
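Z′-Lyte FRET assay with CSF1R or EGFR and 2 μM Tyr4 peptide substrate in 1× kinase buffer. ATP was supplied as a 100 μM solution, a stock and not the final concentration. Compounds were 3-fold serially diluted in DMSO. Reaction ran 1 h at room temperature, followed by 1 h development and a stop reagent. Phospho-peptide, no-ATP and DMSO controls were included. IC50 by curve fitting; mean of at least three independent experiments.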

Test [2] deals with Epidermal growth factor receptor (Homo sapiens, UniProt P00533). As to the kind of experiment: Inhibition of recombinant human wild type GST-tagged EGFR cytoplasmic domain (668 to 1210 residues) expressed in baculovirus using tyr4 peptide as substrate after 1 hr by FRET-based Z'-Lyte assay.
Epidermal growth factor receptor, sequence (P00533 whole entry, the tested form may be a part): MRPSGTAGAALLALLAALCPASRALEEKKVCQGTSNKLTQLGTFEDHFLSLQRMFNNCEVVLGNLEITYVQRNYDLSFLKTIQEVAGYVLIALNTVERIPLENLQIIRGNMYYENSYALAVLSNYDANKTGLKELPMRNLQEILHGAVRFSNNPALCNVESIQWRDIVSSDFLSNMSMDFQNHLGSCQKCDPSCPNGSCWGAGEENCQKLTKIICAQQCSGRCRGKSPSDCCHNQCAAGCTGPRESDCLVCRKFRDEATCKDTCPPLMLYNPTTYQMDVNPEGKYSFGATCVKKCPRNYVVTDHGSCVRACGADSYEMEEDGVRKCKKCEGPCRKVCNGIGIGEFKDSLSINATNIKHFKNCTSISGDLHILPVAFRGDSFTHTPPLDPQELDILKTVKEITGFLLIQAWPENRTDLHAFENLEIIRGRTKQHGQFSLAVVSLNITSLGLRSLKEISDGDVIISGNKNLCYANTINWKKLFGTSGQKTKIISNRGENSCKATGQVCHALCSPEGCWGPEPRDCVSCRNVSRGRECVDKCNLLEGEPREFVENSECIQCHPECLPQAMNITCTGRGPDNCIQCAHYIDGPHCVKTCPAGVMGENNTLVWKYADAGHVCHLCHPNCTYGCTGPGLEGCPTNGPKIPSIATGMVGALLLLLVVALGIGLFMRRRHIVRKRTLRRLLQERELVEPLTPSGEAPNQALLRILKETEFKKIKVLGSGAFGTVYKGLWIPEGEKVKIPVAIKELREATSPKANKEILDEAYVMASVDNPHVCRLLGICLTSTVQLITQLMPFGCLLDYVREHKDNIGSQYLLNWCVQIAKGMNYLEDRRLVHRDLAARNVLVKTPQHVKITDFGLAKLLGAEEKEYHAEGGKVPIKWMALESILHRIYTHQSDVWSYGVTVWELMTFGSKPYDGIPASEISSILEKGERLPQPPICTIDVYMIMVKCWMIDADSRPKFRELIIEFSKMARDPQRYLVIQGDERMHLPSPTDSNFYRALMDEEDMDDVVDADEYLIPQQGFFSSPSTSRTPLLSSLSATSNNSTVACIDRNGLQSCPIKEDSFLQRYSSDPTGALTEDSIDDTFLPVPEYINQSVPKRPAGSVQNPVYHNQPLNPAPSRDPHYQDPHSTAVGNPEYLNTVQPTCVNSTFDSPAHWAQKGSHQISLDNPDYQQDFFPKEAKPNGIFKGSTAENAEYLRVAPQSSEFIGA

Macrophage colony-stimulating factor 1 receptor, sequence (P07333 whole entry, the tested form may be a part): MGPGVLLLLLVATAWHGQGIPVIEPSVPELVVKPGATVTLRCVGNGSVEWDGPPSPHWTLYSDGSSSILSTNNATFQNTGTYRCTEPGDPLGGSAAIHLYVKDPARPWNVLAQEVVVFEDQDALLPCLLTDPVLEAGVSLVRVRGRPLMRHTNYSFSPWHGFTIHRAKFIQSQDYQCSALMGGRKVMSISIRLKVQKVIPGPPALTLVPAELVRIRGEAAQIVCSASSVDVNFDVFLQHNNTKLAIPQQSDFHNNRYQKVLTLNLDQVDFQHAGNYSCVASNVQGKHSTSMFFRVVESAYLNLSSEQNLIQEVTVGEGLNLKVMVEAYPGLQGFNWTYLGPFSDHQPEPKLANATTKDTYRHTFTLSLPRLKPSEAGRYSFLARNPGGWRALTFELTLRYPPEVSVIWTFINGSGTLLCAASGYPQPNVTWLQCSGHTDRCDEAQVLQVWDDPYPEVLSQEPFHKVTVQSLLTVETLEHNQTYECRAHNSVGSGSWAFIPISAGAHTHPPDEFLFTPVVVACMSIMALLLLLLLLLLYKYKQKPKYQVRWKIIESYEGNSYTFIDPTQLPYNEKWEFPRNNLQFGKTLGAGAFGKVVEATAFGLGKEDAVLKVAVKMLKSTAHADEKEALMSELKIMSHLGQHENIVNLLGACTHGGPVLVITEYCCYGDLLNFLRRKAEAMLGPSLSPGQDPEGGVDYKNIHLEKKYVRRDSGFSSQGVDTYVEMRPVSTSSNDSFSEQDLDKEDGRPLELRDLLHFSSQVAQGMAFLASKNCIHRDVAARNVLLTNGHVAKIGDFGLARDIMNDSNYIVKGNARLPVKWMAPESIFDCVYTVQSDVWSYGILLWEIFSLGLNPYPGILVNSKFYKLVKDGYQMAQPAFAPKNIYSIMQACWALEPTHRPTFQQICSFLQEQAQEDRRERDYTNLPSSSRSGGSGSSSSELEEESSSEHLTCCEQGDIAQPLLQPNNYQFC

For `CCC(=O)N1CC[C@H](N2C(=O)N(c3cc(OC)ccc3F)Cc3cnc(Nc4ccc(N5CCN(C6COC6)CC5)c(C)c4)nc32)C1`, the half-maximal inhibitory concentration (IC50) – broadly, the point on the concentration scale where inhibition reaches its midpoint – is 3.4 nM in test [1] and 302 nM in test [2]. The like results for `CCC(=O)N1CC[C@H](N2C(=O)N(c3cc(OC)ccc3F)Cc3cnc(Nc4ccc(N5CCN(C)CC5)cc4C)nc32)C1` were, in that order, 20.2 nM and 2500 nM. Turning to `CCC(=O)N1CC[C@H](N2C(=O)N(c3cc(OC)ccc3F)Cc3cnc(Nc4ccc(N5CCN(C(C)=O)CC5)c(C)c4)nc32)C1`, the IC50 was found to be 25.9 nM in test [1] and 148 nM in test [2]. For `CCC(=O)N1CC[C@H](N2C(=O)N(c3cc(OC)ccc3F)Cc3cnc(Nc4ccc(N5CCN(C)[C@@H](C)C5)c(C)c4)nc32)C1`, the IC50 in test [1] came to 7.2 nM; in test [2] it was 715 nM. The like results for `Cc1cc(Nc2ncc3c(n2)N([C@H]2CCN(C(=O)CO)C2)C(=O)N(c2ccccc2Cl)C3)ccc1N1CCN(C)CC1` were, in that order, 20 nM and 7 nM. The like results for `CCC(=O)N1CC[C@H](N2C(=O)N(c3cc(OC)ccc3F)Cc3cnc(Nc4ccc(N(C)CCN(C)C)c(C)c4)nc32)C1` were, in that order, 10.3 nM and 1300 nM. The like results for `CCC(=O)N1CC[C@H](N2C(=O)N(c3cc(OC)ccc3F)Cc3cnc(Nc4ccc(N5CCCN(C)CC5)c(C)c4)nc32)C1` were, in that order, 4.9 nM and 209 nM. `CCC(=O)N1CC[C@H](N2C(=O)N(c3ccc(F)cc3)Cc3cnc(Nc4ccc(N5CCN(C)CC5)c(C)c4)nc32)C1`: the figures for the IC50 in test [1] and in test [2] were 18.1 nM and 71.6 nM, respectively. Consider `Cc1cc(Nc2ncc3c(n2)N([C@H]2CCN(C(=O)C4CCCC4)C2)C(=O)N(c2ccccc2Cl)C3)ccc1N1CCN(C)CC1`, for which the concentration for half-maximal inhibition (IC50) was 28.4 nM in test [1] and 25.5 nM in test [2]. Turning to `CCC(=O)N1CC[C@H](N2C(=O)N(c3ccc(Cl)cc3)Cc3cnc(Nc4ccc(N5CCN(C)CC5)c(C)c4)nc32)C1`, the results for the IC50 in test [1] and in test [2] were 14.8 nM and 383 nM, respectively. In the case of `CCC(=O)N1CC[C@H](N2C(=O)N(c3cccc(OC(F)F)c3)Cc3cnc(Nc4ccc(N5CCN(C)CC5)c(C)c4)nc32)C1`, the IC50 turned out to be 28 nM in test [1] and 257 nM in test [2]. On to `CCC(=O)N1CC[C@H](N2C(=O)N(c3cccc(OC(F)(F)F)c3)Cc3cnc(Nc4ccc(N5CCN(C)CC5)c(C)c4)nc32)C1`, for which the results for the IC50 in test [1] and in test [2] were 151 nM and 889 nM, respectively.

`CCC(=O)N1CC[C@H](N2C(=O)N(c3cc(OC)ccc3F)Cc3cnc(Nc4ccc(N5CCN(C)CC5)c(OC)c4)nc32)C1`: the results for the concentration for half-maximal inhibition (IC50) in test [1] and in test [2] were 5.8 nM and 600 nM, respectively. The like results for `CCC(=O)N1CC[C@H](N2C(=O)N(c3cccc(F)c3)Cc3cnc(Nc4ccc(N5CCN(C)CC5)c(C)c4)nc32)C1` were, in that order, 15.2 nM and 35.8 nM. For the compound `FC(F)(F)c1ccc(CNc2ccc(Cc3c[nH]c4ncc(Cl)cc34)cn2)cn1` [PEXIDARTINIB], the IC50 in test [2] is > 10000 nM. For the compound `CC(=O)N1CC[C@H](N2C(=O)N(c3ccccc3Cl)Cc3cnc(Nc4ccc(N5CCN(C)CC5)c(C)c4)nc32)C1`, the IC50 in test [1] came out at 5.5 nM; in test [2], 12.1 nM. With `C=CC(=O)N1CC[C@H](N2C(=O)N(c3ccccc3Cl)Cc3cnc(Nc4ccc(N5CCN(C)CC5)c(C)c4)nc32)C1`, the concentration for half-maximal inhibition (IC50) was 30 nM in test [1] and 0.5 nM in test [2]. In the case of `CCC(=O)N1CC[C@H](N2C(=O)N(c3cc(OC)ccc3F)Cc3cnc(Nc4ccc(N5CCC6(CCN(C)CC6)CC5)c(C)c4)nc32)C1`, the IC50 in test [1] is 6.2 nM; in test [2], 224 nM. The like results for `CCCC(=O)N1CC[C@H](N2C(=O)N(c3ccccc3Cl)Cc3cnc(Nc4ccc(N5CCN(C)CC5)c(C)c4)nc32)C1` were, in that order, 10.1 nM and 28.9 nM. The like results for `CCC(=O)N1CC[C@H](N2C(=O)N(c3cccc(Cl)c3)Cc3cnc(Nc4ccc(N5CCN(C)CC5)c(C)c4)nc32)C1` were, in that order, 13.2 nM and 144 nM. The like results for `CCC(=O)N1CC[C@H](N2C(=O)N(c3cc(OC)ccc3F)Cc3cnc(Nc4ccc(N5CCC6(CCN(C)C6)C5)c(C)c4)nc32)C1` (some centres not stated) were, in that order, 6.8 nM and 296 nM. For the compound `CCC(=O)N1CC[C@H](N2C(=O)N(c3cc(OC)ccc3F)Cc3cnc(Nc4ccc(N5C[C@@H](C)N(C)[C@@H](C)C5)c(C)c4)nc32)C1`, the IC50 in test [1] is 7.8 nM; in test [2], 888 nM.

With `Cc1cc(Nc2ncc3c(n2)N([C@H]2CCN(C(=O)C4CCCCC4)C2)C(=O)N(c2ccccc2Cl)C3)ccc1N1CCN(C)CC1`, the IC50 in test [1] stood at 30.6 nM; in test [2], 24.9 nM.

`CCC(=O)N1CC[C@H](N2C(=O)N(c3ccccc3F)Cc3cnc(Nc4ccc(N5CCN(C)CC5)c(C)c4)nc32)C1`: the values for the IC50 in test [1] and in test [2] were 5.2 nM and 17.6 nM, respectively.

As for `CCC(=O)N1CC[C@H](N2C(=O)N(c3cc(OC)ccc3F)Cc3cnc(Nc4ccc(N5CCOCC5)c(C)c4)nc32)C1`, the values for the half-maximal inhibitory concentration (IC50) in test [1] and in test [2] were 25.2 nM and 626 nM, respectively. In the case of `CCC(=O)N1CC[C@@H](N2C(=O)N(c3ccccc3Cl)Cc3cnc(Nc4ccc(N5CCN(C)CC5)c(C)c4)nc32)C1`, the IC50 in test [1] was 20.9 nM; in test [2] it was 23.4 nM. The like results for `CCC(=O)N1CC[C@H](N2C(=O)N(c3cc(OC)ccc3F)Cc3cnc(Nc4ccc(N5CCN(C)CC5)c(Cl)c4)nc32)C1` were, in that order, 14.8 nM and 1200 nM. The like results for `Cc1cc(Nc2ncc3c(n2)N([C@H]2CCN(C(=O)C(C)(C)C)C2)C(=O)N(c2ccccc2Cl)C3)ccc1N1CCN(C)CC1` were, in that order, 20.1 nM and 29.4 nM.

With `CCC(=O)N1CC[C@H](N2C(=O)N(c3cc(OC)ccc3F)Cc3cnc(Nc4ccc(N5C[C@H]6CN(C)C[C@H]6C5)c(C)c4)nc32)C1`, the values for the half-inhibitory concentration (IC50) in test [1] and in test [2] were 7 nM and 216 nM, respectively. The like results for `CCCN1CC[C@H](N2C(=O)N(c3ccccc3Cl)Cc3cnc(Nc4ccc(N5CCN(C)CC5)c(C)c4)nc32)C1` were, in that order, 181 nM and 52.8 nM. The like results for `Cc1cc(Nc2ncc3c(n2)N([C@H]2CCN(C(=O)CC(C)C)C2)C(=O)N(c2ccccc2Cl)C3)ccc1N1CCN(C)CC1` were, in that order, 10.3 nM and 22.2 nM. The like results for `CCC(=O)N1CC[C@H](N2C(=O)N(c3cc(OC)ccc3F)Cc3cnc(Nc4ccc(N5CCN(C)CC5)cc4)nc32)C1` were, in that order, 13.6 nM and 1100 nM. Consider `CCC(=O)N1CC[C@H](N2C(=O)N(c3cc(OC)ccc3F)Cc3cnc(Nc4ccc(N5CCN(C)CC5)c(F)c4)nc32)C1`, for which the figures for the half-inhibitory concentration (IC50) in test [1] and in test [2] were 17.1 nM and 1300 nM, respectively.

Turning to `CCC(=O)N1CC[C@H](N2C(=O)N(c3cccc(C)c3)Cc3cnc(Nc4ccc(N5CCN(C)CC5)c(C)c4)nc32)C1`, the half-inhibitory concentration (IC50) in test [1] worked out at 16.4 nM; in test [2] it was 365 nM. Turning to `CCC(=O)N1CC[C@H](N2C(=O)N(c3ccccc3OC)Cc3cnc(Nc4ccc(N5CCN(C)CC5)c(C)c4)nc32)C1`, the figures for the IC50 in test [1] and in test [2] were 5.1 nM and 27.4 nM, respectively. In the case of `Cc1cc(Nc2ncc3c(n2)N([C@H]2CCN(C(=O)C(C)C)C2)C(=O)N(c2ccccc2Cl)C3)ccc1N1CCN(C)CC1`, the half-maximal inhibitory concentration (IC50) in test [1] turned out to be 6.7 nM; in test [2], 8.5 nM.

For `CCC(=O)N1CC[C@H](N2C(=O)N(c3ccccc3C)Cc3cnc(Nc4ccc(N5CCN(C)CC5)c(C)c4)nc32)C1`, the values for the IC50 in test [1] and in test [2] were 5.6 nM and 7.6 nM, respectively. In the case of `Cc1cc(Nc2ncc3c(n2)N([C@H]2CCN(C(=O)CN(C)C)C2)C(=O)N(c2ccccc2Cl)C3)ccc1N1CCN(C)CC1`, the IC50 in test [1] was determined as 22.7 nM; in test [2], 26.6 nM. Take `Cc1cc(Nc2ncc3c(n2)N([C@H]2CCN(C(=O)C4CC4)C2)C(=O)N(c2ccccc2Cl)C3)ccc1N1CCN(C)CC1`: the IC50 in test [1] turned out to be 20.7 nM; in test [2] it was 28.7 nM. Turning to `CCC(=O)N1CC[C@H](N2C(=O)N(c3cc(OC)ccc3F)Cc3cnc(Nc4ccc(N5CCN(C)CC5)c(CC)c4)nc32)C1`, the concentration for half-maximal inhibition (IC50) in test [1] was 10 nM; in test [2], 518 nM. In the case of `CCC(=O)N1CC[C@H](N2C(=O)N(c3cc(OC)ccc3F)Cc3cnc(Nc4ccc(N5CCN(C)CC5)c(C(C)C)c4)nc32)C1`, the IC50 in test [1] was 25.8 nM; in test [2], 365 nM. The like results for `CCC(=O)N1CC[C@H](N2C(=O)N(c3cc(OC)ccc3F)Cc3cnc(Nc4ccc(N5CCC(N(C)C)CC5)c(C)c4)nc32)C1` were, in that order, 4.7 nM and 286 nM. The like results for `CCC(=O)N1CC[C@H](N2C(=O)N(c3ccc(OC)cc3)Cc3cnc(Nc4ccc(N5CCN(C)CC5)c(C)c4)nc32)C1` were, in that order, 5.8 nM and 153 nM.

`CCC(=O)N1CC[C@H](N2C(=O)N(c3ccc(C)cc3)Cc3cnc(Nc4ccc(N5CCN(C)CC5)c(C)c4)nc32)C1`: the IC50 came to 20.6 nM in test [1] and 377 nM in test [2]. On to `CCC(=O)N1CC[C@H](N2C(=O)N(c3cc(OC)ccc3F)Cc3cnc(Nc4ccc(N5CCCCC5)c(C)c4)nc32)C1`, for which the figures for the IC50 in test [1] and in test [2] were 41.2 nM and 467 nM, respectively. The like results for `CCC(=O)N1CC[C@H](N2C(=O)N(c3ccccc3Cl)Cc3cnc(Nc4ccc(N5CCN(C)CC5)c(C)c4)nc32)C1` were, in that order, 5 nM and 15.7 nM.

In the case of `CCC(=O)N1CC[C@H](N2C(=O)N(c3cc(OC)ccc3F)Cc3cnc(Nc4ccc(N5CCN(C)CC5)cc4OC)nc32)C1`, the 50% inhibitory concentration (IC50) in test [1] stood at 30.4 nM; in test [2], 1600 nM. The like results for `CCC(=O)N1CC[C@H](N2C(=O)N(c3cc(OC)ccc3F)Cc3cnc(Nc4ccc(N5CCN(C)CC5)c(C(F)(F)F)c4)nc32)C1` were, in that order, 31.9 nM and 3400 nM.

Turning to `CCC(=O)N1CC[C@H](N2C(=O)N(c3cc(OC)ccc3F)Cc3cnc(Nc4ccc(N5CC6(CCN(C)CC6)C5)c(C)c4)nc32)C1`, the IC50 in test [1] came out at 6.5 nM; in test [2], 218 nM.
